Assay results from the EternaBench riboswitch data.

Key:
MS2 coat protein [1] = assay: apparent Kd, MS2 coat protein; higher = weaker binding; RNA-MaP array; tryptophan 2.4 mM where present
Procedure, shortened: (§1)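 The apparent Kd comes from binding curves fitted cluster by cluster, filtered, and summarised as a median. Those curves followed SNAP-549-labelled MS2 coat protein from 0.7 or 1.5 nM, doubling to 3 µM, on Illumina sequencing-chip clusters where stalled E. coli RNA polymerase had transcribed the designs, without and then with constant ligand. The buffer was 100 mM Tris-HCl pH 7.5, 80 mM KCl, 4 mM MgCl2, BSA, DTT, yeast tRNA and Tween-20, and green signal was normalised to red-channel RNA signal and control-cluster median Fmax.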

MS2 coat protein [2] = assay: apparent Kd, MS2 coat protein; higher = weaker binding; RNA-MaP array; theophylline 2 mM where present
Procedure, shortened: as §1

[3] = designed as: ON switch for tryptophan, no ligand
[4] = ligand present: tryptophan, designed as: ON switch for tryptophan
[5] = designed as: OFF switch for tryptophan, no ligand
[6] = ligand present: tryptophan, designed as: OFF switch for tryptophan
[7] = designed as: OFF switch for theophylline, no ligand
[8] = ligand present: theophylline, designed as: OFF switch for theophylline
[9] = designed as: ON switch for theophylline, no ligand
[10] = ligand present: theophylline, designed as: ON switch for theophylline

Sequence	apparent Kd (MS2 coat protein [1]; [3])	apparent Kd (MS2 coat protein [1]; [4])	apparent Kd (MS2 coat protein [1]; [5])	apparent Kd (MS2 coat protein [1]; [6])	also measured
AAACAUGAGGAUCACCCAUGUUGAGGAUCACGAGGACCGGUACGGCCGCCACUCGACAUGAGGAUCACCCAUGUGAGGAUCACCC	0.175 µM	0.174 µM	–	–	–
AAAUAAACCUCGGCCGCCACUCGCCAUGAGGAUCACCCAUGUAACAUGAGGAUCACCCAUGUACAGAGGACCGGGAGGUCCUAGU	0.073 µM	0.1 µM	–	–	–
AACAACUAGUCGGCCGCCACUCAUAAUACAUGAGGAUCACCCAUGUAUACUUGGUUUUUAUAUUUGAGGACCGGGACAGUUGCAU	–	–	0.0116 µM	0.0105 µM	–
AAUGUAUGGCACAUGAGGAUCACCCAUGUGCGAGGACCGGUACGGCCGCCACUCGGUCCUGGGAUCUUAUUACUAUACAUUAAUG	–	–	0.0116 µM	0.024 µM	–
AAUGUAUUCCACAUGAGGAUCACCCAUGUGCGAGGACCGGUACGGCCGCCACUCGGUGUUGGGAUCAGUUCUGAAUACAUUAAUG	–	–	0.0159 µM	0.0475 µM	–
AAUUAUCAGUCGGCCGCCACUGACACAUGAGGAUCACCCAUGUAACUUGGGAUAAAUUUAAUAAACAGGACCGGGACAAAGGCUA	–	–	0.0588 µM	0.0497 µM	–
AAUUCCGGGUCGGCCGCCACUGAUAUGGCGAGUCCUCGAACUUACAUGAGGAUCACCCAUGUAAACAGGACCGGGACCGCAUGGG	–	–	0.0185 µM	0.0491 µM	–
ACACAAUACAUGAGGAUCACCCAUGUAAAACGAGGACCGGUACGGCCGCCACUCGAAUACUGUAAUCCUCGGAAUAUUAAGUGAA	–	–	0.041 µM	0.0353 µM	–
ACAUGAGGAUCACCCAUGUACAUCACCCGACGAGGACCGGUACGGCCGCCACUCGGGUAUAUAUAUACAUCGGGUGGUUUUGCAU	0.0176 µM	0.0173 µM	–	–	–
ACGUAGAAGUCGGCCGCCACUGAUUUCAUGUUCAACAUGAGGAUCACCCAUGUACCUUAUGUUAACAGGACCGGGACGUAUACGA	0.298 µM	0.055 µM	–	–	–
AGCAACAAGUCGGCCGCCACUCUUUUUACAUGAGGAUCACCCAUGUUUAUAUCAUGGUCUUAAUAGAGGACCGGGACAGUUGCAU	–	–	0.0372 µM	0.0546 µM	–
AGCAACUAGUCGGCCGCCACUCAUAUUACAUGAGGAUCACCCAUGUAUACAUGGUUGUUAUAUUUGAGGACCGGGACAGUUGCAU	0.0704 µM	0.0381 µM	–	–	–
AUAAUAUAGACGGCCGCCACUAUAAACAUGAGGAACAUGAGGAUCACCCAUGUAUGAGGAUCACCUAGGACCGGGUCAUAUAUUA	–	–	0.0558 µM	0.042 µM	–
AUGCAGAACACGGCCGCCACUCAUUGUAGACAUGAGGAUCACCCAUGUAAUAGGGAUAUUUUAUUGAGGACCGGGUGUAAUGCAA	0.0511 µM	0.0289 µM	–	–	–
CACAAUUUGUCGGCCGCCACUAAGGUAACUUUUCUCACAUGAGGAUCACCCAUGUGCCCGAAACUUAGGACCGGGAUAAUGGGUG	0.0824 µM	0.0453 µM	–	–	–
CAGGCUAGGACGGCCGCCACUGUGGCUACGGUACAUGAGGAUCACCCAUGUUUGUGGUUGAUCUACAGGACCGGGUCCUGACACG	0.132 µM	0.483 µM	–	–	–
CCUAUGCAGUCGGCCGCCACUGAACAUGAGGAUCACCCAUGUAAUUAAAAUUAUGAUCCUGAAAUCAGGACCGGGACUGUAUAGG	–	–	0.218 µM	0.0854 µM	–
CCUAUGCAGUCGGCCGCCACUGAGUCCUCAAUAAUAAAUUAAUAUACAUGAGGAUCACCCAUGUACAGGACCGGGACUGUAUAGG	–	–	0.205 µM	0.167 µM	–
CGCAACAUGAGGAUCACCCAUGUAAUGACGCGAGGACCGGUACGGCCGCCACUCGCCUGGCAGUGAGCGCAUGCGGCCUGGGUAU	–	–	0.0111 µM	0.0122 µM	–
CGCCACUCGAGUGAUCCUCACGAGUGGCUACGAGGACCGGUACGGCCGCCACUCGAAUUAACAUGAGGAUCACCCAUGUACUCCA	0.0936 µM	0.0191 µM	–	–	–
CUAAUUAUAUCGGCCGCCACUUACUCAUGAGGUAACAACAUGAGGAUCACCCAUGUUUGAGGAUCAAGGACCGGGAUAUAAUUAG	0.0289 µM	0.017 µM	–	–	–
CUAUAAGUACCGGUCCUCAGAUCCUCAUGACGAGGACCGGUACGGCCGCCACUCGAAACAUGAGGAUCACCCAUGUAAUAACAUU	–	–	0.0198 µM	0.0202 µM	–
CUCAUCCACGCGGCCGCCACUAUAUUGUGGUGCGAAUGUGUCGUAAUACAUGAGGAUCACCCAUGUAGGACCGGGCGUGGAUGAG	–	–	0.0126 µM	0.0548 µM	–
CUUCGCAUAGGAAAACUAUGUGAAGAAAAUCGAGGACCGGUACGGCCGCCACUCGUCCUCAACAUGAGGAUCACCCAUGUAAUAA	–	–	0.0183 µM	0.0401 µM	–
GACGCAUGAGUUGGAACAGCUCAUGGGUCGCGAGGACCGGUACGGCCGCCACUCGGCUGUACAUGAGGAUCACCCAUGUCAGGGU	0.279 µM	0.55 µM	–	–	–
GCAUCCUAGUCGGCCGCCACUGCAAUUGUAGUACUGCUACAUGAACAUGAGGAUCACCCAUGUAGCAGGACCGGGACUAGGAUGC	0.055 µM	0.0161 µM	–	–	–

Sequence	apparent Kd (MS2 coat protein [1]; [3])	apparent Kd (MS2 coat protein [1]; [4])	apparent Kd (MS2 coat protein [1]; [5])	apparent Kd (MS2 coat protein [1]; [6])	also measured
GCCGCUGCCGCGAUAUGUAUGGGUGUGUAACGAGGACCGGUACGGCCGCCACUCGCGAUCGCACAUGAGGAUCACCCAUGUGUCC	–	–	0.0537 µM	0.0785 µM	–
GCGGAAUAAUCGGCCGCCACUAUGAUAUAGGAAACUAUAACAUGAGGAUCACCCAUGUAUCCUCAUAGGACCGGGAUUAAAACGC	0.105 µM	0.0248 µM	–	–	–
GGAAUAAUGGCGGCCGCCACUAACUCAUAUACAUCAUGUACAUGAGGAUCACCCAUGUAGGUGUAUAGGACCGGGCCAUAAUUCC	–	–	0.0224 µM	0.0381 µM	–
GGAGCUACGUCGGCCGCCACUAGCGGUUAUUACGUGUACAUGAGGAUCACCCAUGUAAUAUGGCUUAGGACCGGGACGUAGCUCC	–	–	0.0225 µM	0.0271 µM	–
GGGUACAUCGCGGCCGCCACUUAUGUAAAUACAUGAGGAUCACCCAUGUCGAUGGAGACAUCGGAGAGGACCGGGUGAUGUACCG	0.0361 µM	0.0359 µM	–	–	–
GGUUACUCUACGGCCGCCACUGAUUAAUUAUAAACCUGUACAUAAACAUGAGGAUCACCCAUGUACAGGACCGGGUAGUGUAACC	0.0377 µM	0.0268 µM	–	–	–
GUUAUAUACUCGGCCGCCACUGAGAGAGUCAUGUAAACAUGAGGAUCACCCAUGUAAUAUAUAUACAGGACCGGGAGUAUAGUAA	–	–	0.0145 µM	0.013 µM	–
UAACAUGAGGAUCACCCAUGUAAACUAAGUCGAGGACCGGUACGGCCGCCACUCGAAAUUGAAGAAUUGGCGGAAAAUGUAUGUU	–	–	0.0139 µM	0.0189 µM	–
UAACAUGAGGAUCACCCAUGUUUGAAGAAACGAGGACCGGUACGGCCGCCACUCGACGAGUGGAUGAAUAGUGGGCUUGUGUGCU	0.0137 µM	0.015 µM	–	–	–
UAAUCCGGUCCUCGAUAACAUGGGUGAAUACGAGGACCGGUACGGCCGCCACUCGAUAACAUGAGGAUCACCCAUGUAAUAAUAA	–	–	0.0857 µM	0.0841 µM	–
UAAUGCAUGACGGCCGCCACUAGAACAUGAGGAUCACCCAUGUACGGCGGCCGUCAUGGGUGGACUAGGACCGGGUCAUGCAUAU	–	–	0.00923 µM	0.0105 µM	–
UAUACAUGGUAUAAAUAUAUAUAUAAGAAACGAGGACCGGUACGGCCGCCACUCGUGCCGGAAACAUGAGGAUCACCCAUGUAUU	–	–	0.0376 µM	0.0227 µM	–
UAUAUAUAUAUUGAUACCAGCAGAGAAAACGUAUAUCCUAACAUGAGGAUCACCCAUGUAUGCCCUUGGCAGCGAUAUAUAUAUA	–	–	–	–	apparent Kd (MS2 coat protein [2]; [7]): 0.0243 µM; apparent Kd (MS2 coat protein [2]; [8]): 0.0314 µM
UAUAUAUAUAUUGAUACCAGCAGAGAAAACGUUUAUCCUAACAUGAGGAUCACCCAUGUAUGCCCUUGGCAGCGAUAUAUAUAUA	–	–	–	–	apparent Kd (MS2 coat protein [2]; [7]): 0.0245 µM; apparent Kd (MS2 coat protein [2]; [8]): 0.0325 µM
UAUAUAUUGAUGGAUACCAGCAGAGAAAACGUUUAUCCUAACAUGAGGAUCACCCAUGUAUGCCCUUGGCAGCUGUUGAUAUAUA	–	–	–	–	apparent Kd (MS2 coat protein [2]; [7]): 0.0222 µM; apparent Kd (MS2 coat protein [2]; [8]): 0.0326 µM
UCGUGUAUAUCGGAUACCAGUGAGAACGAUACAUGAGGAUCACCCAUGUGAGUUGAUGUACACCCUUGGCAGCUGUAUAUAUCUA	–	–	–	–	apparent Kd (MS2 coat protein [2]; [9]): 0.025 µM; apparent Kd (MS2 coat protein [2]; [10]): 0.0163 µM
UGAUCCUACAGAGAUACCAGUGCCACUGAGUGACCAGACACAUGAGGAUCACCCAUGUAACACCCUUGGCAGCUCAACUAAAGGG	–	–	–	–	apparent Kd (MS2 coat protein [2]; [9]): 0.0222 µM; apparent Kd (MS2 coat protein [2]; [10]): 0.0803 µM
UGAUCCUACAGAGAUACCAGUGCCGCUAGAUAACUAUGCACAUGAGGAUCACCCAUGUAACACCCUUGGCAGCUCAACUAAAGGG	–	–	–	–	apparent Kd (MS2 coat protein [2]; [9]): 0.0922 µM; apparent Kd (MS2 coat protein [2]; [10]): 0.115 µM
UGAUCCUAGACUGAUACCAGUCAUGAGUACAUGAGGAUCACCCAUGUCCAGGGACUCAAUGACCCUUGGCAGCAGAACCUAGUUC	–	–	–	–	apparent Kd (MS2 coat protein [2]; [9]): 0.193 µM; apparent Kd (MS2 coat protein [2]; [10]): 0.147 µM
UGGUCACUAGGAGAUACCAGCCGACAUGAGGAUCACCCAUGUAACCGGCGUCCUCCCUUAGGCCCUUGGCAGCUCGUAGUUGCUC	–	–	–	–	apparent Kd (MS2 coat protein [2]; [7]): 0.0122 µM; apparent Kd (MS2 coat protein [2]; [8]): 0.156 µM
UGUAACAUGAGGAUCACCCAUGUGAGUGAUACCAGACUAGUGUUGGUCCCUUGGCAGCACGCUGGGCGAGUGUGUAGUCUAUGCG	–	–	–	–	apparent Kd (MS2 coat protein [2]; [9]): 0.0928 µM; apparent Kd (MS2 coat protein [2]; [10]): 0.12 µM
UGUAUGUGAUCUGAUACCAGUCCAACUGGUAAAACAUGAGGAUCACCCAUGUAAAAUUGGGACCCUUGGCAGCAGAUCGCAUACU	–	–	–	–	apparent Kd (MS2 coat protein [2]; [9]): 0.534 µM; apparent Kd (MS2 coat protein [2]; [10]): 0.0284 µM
UGUAUGUGAUGUGAUACCAGUCCAAUACUGGUAACAUGAGGAUCACCCAUGUAAUGAUGGGACCCUUGGCAGCACAUCGCAUACU	–	–	–	–	apparent Kd (MS2 coat protein [2]; [9]): 0.212 µM; apparent Kd (MS2 coat protein [2]; [10]): 0.111 µM
UGUAUGUGAUUUGAUACCAGUUCUGCUGGUAAAACAUGAGGAUCACCCAUGUUACUUUGGGACCCUUGGCAGCAAAUCGCAUACU	–	–	–	–	apparent Kd (MS2 coat protein [2]; [9]): 0.201 µM; apparent Kd (MS2 coat protein [2]; [10]): 0.0139 µM
UUAAGAGGCUAUCCACUUUGAUUUUGUGAUACCAGAAUAAUUUUAUUCCCUUGGCAGCAUGACAUGAGGAUCACCCAUGUGUCUU	–	–	–	–	apparent Kd (MS2 coat protein [2]; [9]): 0.0374 µM; apparent Kd (MS2 coat protein [2]; [10]): 0.0724 µM
UUAUUUAUAAAUGAUACCAGCCGAUUGGCCGCAAAUCCUAACAUGAGGAUCACCCAUGUCGGCCCUUGGCAGCAUUUAUGGGUUU	–	–	–	–	apparent Kd (MS2 coat protein [2]; [7]): 0.0767 µM; apparent Kd (MS2 coat protein [2]; [8]): 0.722 µM
